From ChEMBL document CHEMBL3045293, “Effect of the herbicides terbuthylazine and glyphosate on photosystem II photochemistry of young olive (Olea europaea) plants” (J Agric Food Chem, 2011)

Tests used:
Type in all cases: organism-based
Olea europaea [1] = assay: Toxicity in young Olea europaea (olive) plants assessed as reduction in intracellular CO2 level at 3 kg/ha measured 60 days post dose in presence of oil Olea europaea (olive)-mill waste; conditions: in vivo, 1440 h
Summary of the method: (§1)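 Gas exchange (net photosynthetic rate, stomatal conductance, intercellular CO2) measured on young olive plants in triplicate pots. Herbicide was applied to the soil surface 24 h after OW addition, and pots without herbicide or OW served as controls. Readings were taken 24 h, 15 days and 60 days after treatment. Values are mean ± SE, n = 9, compared by Tukey test (P < 0.05).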

Olea europaea [2] = assay: Toxicity in young Olea europaea (olive) plants assessed as reduction in quantum efficiency of photosystem II at 3 kg/ha measured 15 days post dose; conditions: in vivo, 360 h
Summary of the method: (§2)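 Leaves of potted young olive plants; herbicide applied to the soil surface 24 h after olive-mill waste (OW) amendment; triplicate pots; untreated pots without herbicide or OW as controls. Modulated chlorophyll fluorescence (portable fluorimeter) read at 24 h, 15 days and 60 days. Light- and dark-adapted parameters taken at dawn (1–7 μmol m2 s1) and midday (1700 μmol m2 s1), after 30 min dark adaptation in leaf-clips.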

Olea europaea [3] = assay: Toxicity in young Olea europaea (olive) plants assessed as induction of chronic photoinhibition of photosystem II at 3 kg/ha measured 60 days post dose; conditions: in vivo, 1440 h
Olea europaea [4] = assay: Toxicity in young Olea europaea (olive) plants assessed as reduction in stomatal conductance at 3 kg/ha measured 15 days post dose; conditions: in vivo, 360 h; summary of the method: as §1
Olea europaea [5] = assay: Toxicity in young Olea europaea (olive) plants assessed as reduction in photosynthetic rate at 3 kg/ha measured 60 days post dose; conditions: in vivo, 1440 h; summary of the method: as §1
Olea europaea [6] = assay: Toxicity in young Olea europaea (olive) plants assessed as induction of chronic photoinhibition of photosystem II at 3 kg/ha measured 60 days post dose in presence of oil Olea europaea (olive)-mill waste; conditions: in vivo, 1440 h
Olea europaea [7] = assay: Toxicity in young Olea europaea (olive) plants assessed as effect on maximum quantum efficiency of photosystem II at 3 kg/ha measured at midday 24 hr post dose; conditions: in vivo; summary of the method: as §2
Olea europaea [8] = assay: Toxicity in young Olea europaea (olive) plants assessed as reduction in intracellular CO2 level at 3 kg/ha measured 60 days post dose; conditions: in vivo, 1440 h; summary of the method: as §1
Olea europaea [9] = assay: Toxicity in young Olea europaea (olive) plants assessed as reduction in intracellular CO2 level at 3 kg/ha measured 15 days post dose; conditions: in vivo, 360 h; summary of the method: as §1
Olea europaea [10] = assay: Toxicity in young Olea europaea (olive) plants assessed as reduction in non-photochemical quenching photosystem II at 3 kg/ha measured 15 days post dose; conditions: in vivo, 360 h; summary of the method: as §2
Olea europaea [11] = assay: Toxicity in young Olea europaea (olive) plants assessed as effect on maximum quantum efficiency of photosystem II at 3 kg/ha measured 15 days post dose; conditions: in vivo, 360 h; summary of the method: as §2
Olea europaea [12] = assay: Toxicity in young Olea europaea (olive) plants assessed as reduction in photosynthetic rate at 3 kg/ha measured 15 days post dose; conditions: in vivo, 360 h; summary of the method: as §1
Olea europaea [13] = assay: Toxicity in young Olea europaea (olive) plants assessed as reduction in intracellular CO2 level at 3 kg/ha measured 15 days post dose in presence of oil Olea europaea (olive)-mill waste; conditions: in vivo, 360 h; summary of the method: as §1
Olea europaea [14] = assay: Toxicity in young Olea europaea (olive) plants assessed as reduction in stomatal conductance at 3 kg/ha measured 60 days post dose; conditions: in vivo, 1440 h; summary of the method: as §1
Olea europaea [15] = assay: Toxicity in young Olea europaea (olive) plants assessed as reduction in photosynthetic rate at 3 kg/ha measured 15 days post dose in presence of oil Olea europaea (olive)-mill waste; conditions: in vivo, 360 h; summary of the method: as §1
Olea europaea [16] = assay: Toxicity in young Olea europaea (olive) plants assessed as reduction in photosynthetic rate at 3 kg/ha measured 60 days post dose in presence of oil Olea europaea (olive)-mill waste; conditions: in vivo, 1440 h; summary of the method: as §1
Olea europaea [17] = assay: Toxicity in young Olea europaea (olive) plants assessed as reduction in non-photochemical quenching photosystem II at 3 kg/ha measured 60 days post dose; conditions: in vivo, 1440 h; summary of the method: as §2
Olea europaea [18] = assay: Toxicity in young Olea europaea (olive) plants assessed as stomatal conductance at 3 kg/ha measured 60 days post dose in presence of oil Olea europaea (olive)-mill waste; conditions: in vivo, 1440 h; summary of the method: as §1
Olea europaea [19] = assay: Toxicity in young Olea europaea (olive) plants assessed as reduction in quantum efficiency of photosystem II at 3 kg/ha measured 60 days post dose; conditions: in vivo, 1440 h; summary of the method: as §2
Olea europaea [20] = assay: Toxicity in young Olea europaea (olive) plants assessed as stomatal conductance at 3 kg/ha measured 15 days post dose in presence of oil Olea europaea (olive)-mill waste; conditions: in vivo, 360 h; summary of the method: as §1
Olea europaea [21] = assay: Toxicity in young Olea europaea (olive) plants assessed as reduction in maximum quantum efficiency of photo system measured by Fv/Fm ratio 2 at 3 kg/ha measured 60 days post dose (reference value: 0.8); conditions: in vivo, 1440 h; summary of the method: as §2

| Compound | Activity (Olea europaea [1]) | Activity (Olea europaea [2]) | Activity (Olea europaea [3]) | Activity (Olea europaea [4]) | Activity (Olea europaea [5]) | Activity (Olea europaea [6]) | Activity (Olea europaea [7]) | Activity (Olea europaea [8]) | Activity (Olea europaea [9]) | Activity (Olea europaea [10]) | Activity (Olea europaea [11]) | Activity (Olea europaea [12]) | Activity (Olea europaea [13]) | Activity (Olea europaea [14]) | Activity (Olea europaea [15]) | Activity (Olea europaea [16]) | also measured |
| --- | --- | --- | --- | --- | --- | --- | --- | --- | --- | --- | --- | --- | --- | --- | --- | --- | --- |
| O=C(O)CNCP(=O)(O)O [GLYPHOSATE] | Non-toxic | Non-toxic | Non-toxic | Non-toxic | Non-toxic | Non-toxic | Toxic | Non-toxic | Non-toxic | Non-toxic | Toxic | Non-toxic | Toxic | Non-toxic | Toxic | Non-toxic | – |
| CCNc1nc(Cl)nc(NC(C)(C)C)n1 [Terbuthylazine] | Non-toxic | Non-toxic | Toxic | Toxic | Toxic | Non-toxic | Toxic | Non-toxic | Toxic | Non-toxic | Toxic | Toxic | Non-toxic | Non-toxic | Non-toxic | Non-toxic | Activity (Olea europaea [17]): Toxic; Activity (Olea europaea [18]): Non-toxic; Activity (Olea europaea [19]): Toxic; Activity (Olea europaea [20]): Non-toxic; Ratio (Olea europaea [21]): 0.6 |
